Measurements collected from several papers.
Compare with care: the assays were run in different laboratories. ≈ marks a conversion by molar mass, not a printed value.

SMILES | technique | matrix | time | pH | temperature | endpoint | result
CN(C)C(=O)CN1CCN(c2cnc3c(cc(C(=O)NCc4ccc(Cl)cc4)c(=O)n3CC(=O)N3CC(C)(F)C3)n2)C1=O | – | aqueous buffer | 24 h | pH 7.4 | 37 °C | thermodynamic solubility | < 1.56 µM
Cn1cncc1[C@@](N)(c1ccc(Cl)cc1)c1ccc2c(c1)c(-c1cccc(Cl)c1)cc(=O)n2C | – | FeSSIF | – | pH 5 | 37 °C | solubility | 448 µg/mL (≈ 915 µM)
CC1(F)CN(C(=O)Cn2c(=O)c(C(=O)NCc3ccc(Cl)cc3)cc3nc(N4CCN(CC(=O)O)C4=O)cnc32)C1 | – | aqueous buffer | 24 h | pH 7.4 | 37 °C | thermodynamic solubility | 5660 µM
N#C/C(=C\c1c[nH]nc1-c1cccc(Br)c1)C(=O)O | – | PBS | 24 h | pH 7.4 | – | kinetic solubility | 0.1 µM (≈ 0.0318 µg/mL)
Cc1cc(C#N)cc(C)c1Oc1nc(Nc2ccc(C#N)cc2)nc(N)c1Br | – | FaSSIF | 24 h | pH 6.5 | – | thermodynamic solubility | 0.52 µg/mL
CCn1cc(C2CC2)c2c(Cc3ccc(C(F)(F)F)nc3)n(C)nc2c1=O | nephelometry | aqueous buffer | 30 min | pH 6.5 | – | kinetic solubility | 130 to 260 µM (≈ 48.9 to 97.9 µg/mL)
CCNC(=O)c1cnn(-c2ccc(-n3ccc(Cl)c(Cl)c3=O)cc2)c1C(F)(F)F | – | PBS | 24 h | pH 7.4 | – | kinetic solubility | 0.2 µM (≈ 0.089 µg/mL)
Cn1nc2c(=O)n(C3CC3)ccc2c1[C@](C)(O)c1cnc(C(F)(F)F)c(Cl)c1 | nephelometry | aqueous buffer | 30 min | pH 6.5 | – | kinetic solubility | 80 to 160 µM (≈ 33 to 66 µg/mL)
O=C(O)c1cn(-c2ccc(-c3ccc(C(=O)N4CCNCC4)cc3)cc2)cc(O)c1=O | – | aqueous buffer | – | pH 7.4 | – | kinetic solubility | 290 µM (≈ 122 µg/mL)
CCn1cc(C2CC2)c2c(Cc3cnc(C(F)(F)F)c(Cl)c3)n(C)nc2c1=O | nephelometry | aqueous buffer | 30 min | pH 6.5 | – | kinetic solubility | 50 to 100 µM (≈ 20.5 to 41.1 µg/mL)
CCNCc1cnn(-c2ccc(-n3ccc(Cl)c(Cl)c3=O)cc2)c1C(F)(F)F | – | PBS | 24 h | pH 7.4 | – | kinetic solubility | 144 µM (≈ 62.1 µg/mL)
CCn1cc(C2CC2)c2c(Cc3ccc(C(F)(F)F)c(F)c3)n(C)nc2c1=O | nephelometry | aqueous buffer | 30 min | pH 6.5 | – | kinetic solubility | 16 to 32 µM (≈ 6.29 to 12.6 µg/mL)
CC1(F)CN(C(=O)Cn2c(=O)c(C(=O)NCc3ccc(Cl)cc3)cc3nccnc32)C1 | – | aqueous buffer | 24 h | pH 7.4 | 37 °C | thermodynamic solubility | 52.6 µM
CC[C@@](N)(c1cnc(C(F)(F)F)c(Cl)c1)c1c2ncn(C3CC3)c(=O)c2nn1C | nephelometry | aqueous buffer | 30 min | pH 6.5 | – | kinetic solubility | 80 to 160 µM (≈ 34.1 to 68.3 µg/mL)
C[C@H]1COC2=C1C(=O)C(=O)c1c2ccc2c1CCCC2(C)C | – | PBS | 24 h | pH 7.4 | 25 °C | thermodynamic solubility | 18.3 µg/mL
